In ChEMBL document CHEMBL2150950, “Effect of 4-aryl-2-methyl-5-nitro-1,4-dihydropyridine-3-carboxylates on the guinea pig papillary muscle and isolated human vena saphena magna that is used for coronary artery bypass grafting” (2011):
Activity calls are given as the source filed them. No cut-off for these calls is given here.

Columns and labels:
[1] = Ionotropic effect in guinea pig right ventricle papillary muscles assessed as contraction force at 10^-6 M by force transduction assay relative to untreated control (reference value: 100%); format: functional, Cavia porcellus, Papillary muscle
[2] = Vasodilatory activity in human vena saphena magna assessed as reduction in phenylephrine-induced smooth muscle contraction at 10 uM; format: functional
In short: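 Saphenous vein rings came from 37 CABG patients. They were bathed in Tyrode's solution (mM: NaCl 137, KCl 5.4, CaCl2 1.8, MgCl2 0.9, Tris HCl 10, glucose 5; pH 7.4), equilibrated 45–60 min and washed every 15 min. Rings were precontracted with 10^-4 M phenylephrine, then given cumulative test agent at 10^-7 to 10^-4 M. Isometric relaxation was recorded, as means ± SE.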

[3] = (§1) Ionotropic effect in guinea pig ventricle papillary muscles assessed as lengthening of 90% repolarized cardiac action potential duration time at 10^-5 M by microelectrode technique relative to untreated control (reference value: 209 to 222 APD50 ms) in presence of 3.1 x 10^-6 M inward rectifier current blocker BaCl2; format: functional, Cavia porcellus
[4] = as §1, with “10^-6” for “10^-5”; format: functional, Cavia porcellus
[5] = as §1, with “10^-7” for “10^-5”; format: functional, Cavia porcellus
[6] = as §1, with “25%” for “90%”, “10^-4” for “10^-5”, “120” for “209”, “131 APD25” for “222 APD50”; format: functional, Cavia porcellus
[7] = as §1, with “25%” for “90%”, “10^-6” for “10^-5”, “120” for “209”, “131 APD25” for “222 APD50”; format: functional, Cavia porcellus
[8] = as §1, with “10%” for “90%”, “52” for “209”, “54 APD10” for “222 APD50”; format: functional, Cavia porcellus
[9] = as §1, with “10%” for “90%”, “10^-6” for “10^-5”, “52” for “209”, “54 APD10” for “222 APD50”; format: functional, Cavia porcellus
[10] = Ionotropic effect in guinea pig right ventricle papillary muscles assessed as contraction force at 10^-6 M by force transduction assay relative to untreated control (reference value: 100%) in presence of 3.1 x 10^-6 M inward rectifier current blocker BaCl2; format: functional, Cavia porcellus, Heart right ventricle
[11] = as §1, with “10^-4” for “10^-5”, “1” for “3.1”, “IKr channel” for “inward rectifier current”, “Sotalol” for “BaCl2”; format: functional, Cavia porcellus
[12] = as §1, with “50%” for “90%”, “180” for “209”, “192” for “222”, “1” for “3.1”, “IKr channel” for “inward rectifier current”, “Sotalol” for “BaCl2”; format: functional, Cavia porcellus
[13] = (§2) Ionotropic effect in guinea pig ventricle papillary muscles assessed as lengthening of 50% repolarized cardiac action potential duration time at 10^-7 M by microelectrode technique relative to untreated control (reference value: 180 to 192 APD50 ms) in presence of 1 x 10^-6 M IKr channel blocker Sotalol; format: functional, Cavia porcellus
[14] = as §2, with “25%” for “50%”, “10^-4” for “10^-7”, “120” for “180”, “131 APD25” for “192 APD50”; format: functional, Cavia porcellus
[15] = as §1, with “2” for “3.1”, “10^-5” for “10^-6”, “KATP channel” for “inward rectifier current”, “glibenclamide” for “BaCl2”; format: functional, Cavia porcellus
[16] = as §2, with “at 10^-5” for “at 10^-7”, “of 2” for “of 1”, “x 10^-5” for “x 10^-6”, “M KATP” for “M IKr”, “blocker glibenclamide” for “blocker Sotalol”; format: functional, Cavia porcellus
[17] = as §2, with “of 2” for “of 1”, “x 10^-5” for “x 10^-6”, “M KATP” for “M IKr”, “blocker glibenclamide” for “blocker Sotalol”; format: functional, Cavia porcellus
[18] = Ionotropic effect in guinea pig right ventricle papillary muscles assessed as contraction force at 10^-5 M by force transduction assay relative to untreated control (reference value: 100%) in presence of 2 x 10^-5 M KATP channel blocker glibenclamide; format: functional, Cavia porcellus, Heart right ventricle
[19] = Ionotropic effect in guinea pig right ventricle papillary muscles assessed as contraction force at 10^-6 M by force transduction assay relative to untreated control (reference value: 100%) in presence of 2 x 10^-5 M KATP channel blocker glibenclamide; format: functional, Cavia porcellus, Heart right ventricle
[20] = Ionotropic effect in guinea pig ventricle papillary muscles assessed as lengthening of 90% repolarized cardiac action potential duration time at 10^-6 M by microelectrode technique relative to untreated control (reference value: 132 to 176 APD50 ms); format: functional, Cavia porcellus, Papillary muscle
[21] = Ionotropic effect in guinea pig ventricle papillary muscles assessed as lengthening of 50% repolarized cardiac action potential duration time at 10^-5 M by microelectrode technique relative to untreated control (reference value: 132 to 176 APD50 ms); format: functional, Cavia porcellus, Papillary muscle
[22] = Ionotropic effect in guinea pig ventricle papillary muscles assessed as lengthening of 25% repolarized cardiac action potential duration time at 10^-4 M by microelectrode technique relative to untreated control (reference value: 84 to 104 APD25 ms); format: functional, Cavia porcellus, Papillary muscle

CCCOCCOC(=O)C1=C(C)NC=C([N+](=O)[O-])C1c1ccccc1OC(F)F (configuration not stated)
Activity [1]: 120% | Activity [2]: Active | Time [3]: 260.5 ms | Time [4]: 250.7 ms | Time [5]: 237 ms | Time [6]: 158 ms | Time [7]: 149.7 ms | Time [8]: 63.4 ms | Time [9]: 60.9 ms | Activity [10]: 118% | Time [11]: 250.8 ms | Time [12]: 199 ms | Time [13]: 195 ms | Time [14]: 142 ms | Time [15]: 265 ms | Time [16]: 235 ms | Time [17]: 209 ms | Activity [18]: 163% | Activity [19]: 120% | Time [20]: 229 ms | Time [21]: 205.8 ms | Time [22]: 146.9 ms
